Series [1] is described as follows: Inhibition of Plasmodium falciparum recombinant DXR using DXP as substrate preincubated for 5 mins. Put shortly: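 Recombinant P. falciparum DXR. Inhibition is expressed as Ki.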
Series [2] in a line: Inhibition of Escherichia coli recombinant DXR using DXP as substrate preincubated for 5 mins.
Another series deals with WI-38. The series is described as follows: Cytotoxicity against human WI38 cells after 48 hrs by MTS assay. Type of series: cell-based. To be noted: WI-38, 48 h.
Series [3] deals with Plasmodium falciparum. In words: Ratio of fosmidomycin Ki to compound Ki for Plasmodium falciparum recombinant DXR.
Series [4] has as its system Plasmodium falciparum. In words: Antimalarial activity against Plasmodium falciparum 3D7 after 3 days by SYBR green I assay. Format: functional, organism-based. To be noted: 3D7, 72 h.
Series [5] relates to Plasmodium falciparum. In words: Antimalarial activity against Plasmodium falciparum Dd2 after 3 days by SYBR green I assay. Format: functional, organism-based. To be noted: Dd2, 72 h.
The nature of series [6]: Selectivity index, ratio of EC50 for human WI38 cells to EC50 for Plasmodium falciparum. Type of series: toxicity, cell-based, WI-38. To be noted: read-out: Ratio EC50.
A short description of series [7]: Half life in plasma (unknown origin). Type of series: ADME, cell-free. To be noted: unidentified.

The results in this text go back to ChEMBL document CHEMBL2321676, “Antimalarial and Structural Studies of Pyridine-containing Inhibitors of 1-Deoxyxylulose-5-phosphate Reductoisomerase” (ACS Med Chem Lett, 2013).

On to `O=CN(O)CCC(c1ccccc1)P(=O)(O)O` (stereo unspecified), for which the results for the Ki in series [1] and in series [2] were 480 nM and 1500 nM, respectively.

Turning to `O=CN(O)CCC(c1ccncc1)P(=O)(O)O` (stereo unspecified), the EC50 with WI-38 is > 300000 nM; in the series on Plasmodium falciparum [4], 180 nM; in the series with Plasmodium falciparum [5], 170 nM. In addition, in the series on Plasmodium falciparum [3], the Ratio Ki is 2.4. The Ki in series [1] is 8.9 nM; in series [2], 35 nM. Further, in series [6], the selectivity ratio was > 1700.

In the case of `O=CN(O)CCC(c1cccnc1)P(=O)(O)O` (stereo unspecified), the EC50 with WI-38 was > 300000 nM; in the series with Plasmodium falciparum [4], 340 nM; in the series with Plasmodium falciparum [5], 180 nM. Further, the Ki in series [1] was 13 nM; in series [2], 87 nM. For the same compound, the selectivity ratio in series [6] is > 1700.

On to `CC(=O)N(O)CCC(c1ccccc1)P(=O)(O)O` (stereo unspecified), for which the EC50 is 3500 nM with Plasmodium falciparum [4] and 1700 nM in the series with Plasmodium falciparum [5].

As to `CC(=O)N(O)CCC(c1cccnc1)P(=O)(O)O` (stereo unspecified), the EC50 in the series with WI-38 is > 300000 nM; in the series on Plasmodium falciparum [4], 440 nM; in the series on Plasmodium falciparum [5] it was 310 nM. Also, in the series with Plasmodium falciparum [3], the Ratio Ki stood at 11. For the same compound, the Ki in series [1] worked out at 1.9 nM; in series [2], 42 nM. Also, the selectivity ratio in series [6] is > 1700.

In the case of `CCN(CC)CCCC(C)Nc1ccnc2cc(Cl)ccc12` (stereo unspecified) [CHLOROQUINE], the EC50 was 21 nM in the series with Plasmodium falciparum [4] and 120 nM in the series on Plasmodium falciparum [5].

For the compound `O=CN(O)CCCP(=O)(O)O` [FOSMIDOMYCIN], the EC50 with Plasmodium falciparum [4] turned out to be 1170 nM; with Plasmodium falciparum [5], 440 nM. The same compound had a half-life in series [7] of 1 h.

Regarding `CC(=O)N(O)CCC(c1ccncc1)P(=O)(O)O` (stereo unspecified), the results for the EC50 in the series on WI-38, in the series on Plasmodium falciparum [4] and with Plasmodium falciparum [5] were > 300000 nM, 630 nM and 460 nM, respectively. The Ratio Ki in the series on Plasmodium falciparum [3] is 1.6. The results for the Ki in series [1] and in series [2] were 13 nM and 82 nM, respectively. In addition, in series [6], the selectivity ratio is > 1700.
